# Measurements taken from PubChem BioAssay.
# Activity calls are given as the source filed them.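 Rule for the calls, unless noted: active = NADPH fluorescence slope more negative than the mean of all samples by about 3 SD, 99.7% confidence; inactive = the rest.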
# How the values were obtained:
# [1] = inhibitors of TNFa-induced NFkB p65 translocation, primary screen, imaging, HUVEC, MLSMR starter and 10KST1 sets (AID 438;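 active = inhibition above 20% together with a positive visual image hit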;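 note: compound added about 3h40 before a 20 min TNFalpha stimulation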;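 for inhibition: signal is the nuclear over cytoplasmic p65 intensity ratio per well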); conditions: HUVEC TNFa-induced p65 nuclear translocation; cell count: measured here: nuclei count (cytotoxicity indicator), at 2.08 µM; inhibition: at 2 µM, stronger effect = higher value, 0% TNFa-plus-vehicle, 100% no-TNFa wells
# [2] = inhibitors of E-selectin induction by TNFa, primary screen, imaging, HUVEC, immunofluorescence, MLSMR starter and 10KST1 sets (AID 487;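 active = visually confirmed hit in the image check and inhibition above 20%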;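 for inhibition: signal is fraction of cell area covered by stained E-selectin grains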;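 for nuclei count: 100% = median nuclei count of all wells on the same plate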); conditions: HUVEC TNFalpha-induced E-selectin immunofluorescence imaging, at 2 µM; inhibition: stronger effect = higher value; nuclei count: measured here: cell number, toxicity
# [3] = DUSP6 inhibitors restoring Erk phosphorylation by chemical complementation, primary imaging in DUSP6-transfected HeLa (AID 609;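 active = compounds giving at least 50% inhibition in the cell-based MKP-3 phosphatase rescue imaging test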;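 for inhibition: phospho-Erk level distribution per well compared with pooled transfected vehicle control wells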); conditions: HeLa MKP-3 transfected, phospho-Erk imaging KS statistic, at 10 µM, cells stimulated with TPA for 15 min
# [4] = biological target: Dual specificity protein phosphatase 6 (Homo sapiens) (UniProt Q16828); experiment: as above; conditions: HeLa MKP-3 transfected, phospho-Erk imaging KS statistic; at 10 µM; stronger effect = higher value; cells stimulated with TPA for 15 min
# [5] = biological target: Voltage-gated potassium channel subunit beta-2 (Rattus norvegicus) (UniProt P62483); experiment: KvBeta enzyme negative modulators, primary screen, biochemical, NADPH fluorescence (AID 622;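 active = fluorescence slope higher than the sample average by over 3 SD, cut at about -0.22 in these data, passing the limit was not always enough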;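 note: slope of raw intensity against log time taken from 70 to 1610 s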); conditions: recombinant KvBeta, 4-cyanobenzaldehyde reduction, at 10 µM, stronger effect = higher value
# [6] = biological target: Voltage-gated potassium channel subunit beta-2 (Rattus norvegicus) (UniProt P62483); experiment: KvBeta positive modulators, primary screen, biochemical, NADPH fluorescence (AID 623); conditions: Recombinant KvBeta, NADPH fluorescence decrease slope, 10 min; at 10 µM; stronger effect = lower value;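 note: fluorescence intensity change per second fitted from 20 to 320 s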
# [7] = biological target: Alpha-2C adrenergic receptor (Homo sapiens) (UniProt P18825); experiment: modulators of alpha2C/GIRK thallium flux, primary screen, cell-based, HEK293 alpha2C/GIRK1/2 (AID 624;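 active = fluorescence slope after compound addition differing from the mean of all screened samples at 99.7% confidence, in either direction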;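 note: slope of fluorescence ratio to pre-addition baseline per second over 15 to 24 s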); conditions: thallium flux BTC fluorescence, at 10 µM, actives lie on both sides
# [8] = inhibitors of larval lipid processing in zebrafish, primary screen, whole organism, PED6 fluorescence, gall bladder and intestine (AID 686;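 active = a full or partial loss of lipid-probe fluorescence in the fish gall bladder, intestine or both, judged by eye; inactive = no fluorescence loss, or compound toxic to the fish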;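 note: larvae 5 to 7 days old with five fish per well; signal comes from phospholipase A2 cleavage of quenched PED6 carried via bile; overnight exposure to compound and PED6 before scoring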); conditions: Zebrafish larvae PED6 lipid processing, fluorescence scoring; screened at 20 µM (by protocol)
# Outline: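 System: live zebrafish larvae aged 5-7 days, whole organism; measure: graded gall bladder and intestinal fluorescence inhibition per well; incubation: overnight exposure; reagent: ingested quenched lipid PED6 at 100 nM; signal: By-eye fluorescence microscopy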
# [9] = inhibitors of Chlamydomonas gravitaxis, primary screen, whole organism, Chlamydomonas reinhardtii, WT vs cilia-less mutant, absorbance, 96-well (AID 463189;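 active = inhibition at or above 50% relative to wild type and mutant plate controls; inactive = inhibition below 50%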;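 note: 0% = wild type cc124 cells in DMSO and 100% = ciliumless bld1 mutant cells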); conditions: OD600 absorbance, 2 days, at 10 µM, stronger effect = higher value
# [10] = measured here: cell density z-score
# [11] = measured here: nuclear c-Myc green intensity z-score
# [12] = measured here: nuclear pErk red intensity z-score, stronger effect = higher value
# Chain of Alpha-2C adrenergic receptor (Homo sapiens) (P18825 whole entry, looked up): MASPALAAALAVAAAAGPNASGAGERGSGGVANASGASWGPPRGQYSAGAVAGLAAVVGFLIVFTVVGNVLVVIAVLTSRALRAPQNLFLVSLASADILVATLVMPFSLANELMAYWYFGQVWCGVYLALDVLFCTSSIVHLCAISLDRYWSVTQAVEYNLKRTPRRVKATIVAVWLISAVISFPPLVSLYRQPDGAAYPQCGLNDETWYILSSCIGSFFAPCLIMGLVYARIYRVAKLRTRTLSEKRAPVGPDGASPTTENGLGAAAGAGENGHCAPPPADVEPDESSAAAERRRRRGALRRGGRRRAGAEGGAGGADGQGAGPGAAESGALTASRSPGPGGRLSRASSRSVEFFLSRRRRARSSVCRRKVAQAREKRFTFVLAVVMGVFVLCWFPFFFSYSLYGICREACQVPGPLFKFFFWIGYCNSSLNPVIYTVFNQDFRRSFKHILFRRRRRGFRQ
# Chain of Dual specificity protein phosphatase 6 (Homo sapiens) (Q16828 whole entry, looked up): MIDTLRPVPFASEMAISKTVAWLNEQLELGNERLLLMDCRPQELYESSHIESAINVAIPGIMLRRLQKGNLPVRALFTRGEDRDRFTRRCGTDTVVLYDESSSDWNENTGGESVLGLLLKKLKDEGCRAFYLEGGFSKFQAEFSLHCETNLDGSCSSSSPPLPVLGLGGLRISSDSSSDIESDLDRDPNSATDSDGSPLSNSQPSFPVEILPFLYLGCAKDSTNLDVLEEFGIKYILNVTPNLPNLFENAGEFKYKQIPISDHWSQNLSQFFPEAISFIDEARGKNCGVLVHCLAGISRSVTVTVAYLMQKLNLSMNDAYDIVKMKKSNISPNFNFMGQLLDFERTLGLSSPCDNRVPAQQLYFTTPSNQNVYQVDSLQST
# Chain of Voltage-gated potassium channel subunit beta-2 (Rattus norvegicus) (P62483 whole entry, looked up): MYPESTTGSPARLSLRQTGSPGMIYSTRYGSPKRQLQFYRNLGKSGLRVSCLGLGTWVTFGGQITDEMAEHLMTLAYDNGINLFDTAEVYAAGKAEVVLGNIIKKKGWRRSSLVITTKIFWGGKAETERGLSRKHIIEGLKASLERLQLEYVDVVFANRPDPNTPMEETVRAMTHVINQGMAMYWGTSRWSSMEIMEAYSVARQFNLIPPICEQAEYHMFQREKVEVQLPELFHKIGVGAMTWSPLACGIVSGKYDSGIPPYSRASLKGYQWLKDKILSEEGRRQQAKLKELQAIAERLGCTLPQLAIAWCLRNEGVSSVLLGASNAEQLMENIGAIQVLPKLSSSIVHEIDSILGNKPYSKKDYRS
SMILES,cell count [1],inhibition [1],inhibition [2],nuclei count [2],"z-score [3, 10]","z-score [3, 11]","z-score [3, 12]",inhibition [4],fluorescence slope [5],NADPH fluorescence slope [6],slope [7],outcome [8],inhibition [9]
Cc1c(Cl)c(C(F)(F)F)nn1CC(=O)N1CCSCC1,511,-3.6% (inactive),-110% (inactive),152%,-0.563,-0.304,1.29,-9.7% (inactive),-0.555 (inactive),-4.7e-05 (inactive),0.00531 (inactive),inactive,-2.53% (inactive)
Oc1c(C=Nc2cccnc2)sc2ccccc12,623,-14.4% (inactive),-17% (inactive),170%,0.476,0.705,1.13,-20.4% (inactive),-0.405 (inactive),-6e-05 (inactive),0.0055 (inactive),inactive,-14.9% (inactive)
c1coc(-c2nnc3sc(-c4cccs4)nn23)c1,471,2.8% (inactive),-41.9% (inactive),132%,-1.75,0.838,2.17,-13.3% (inactive),-0.459 (inactive),9.9e-06 (inactive),0.00352 (inactive),active; weak signal in gallbladder and intestine,3.53% (inactive)
CCOC(=O)c1[nH]c2ccc(OC)cc2c1C,547,-3.8% (inactive),-0.1% (inactive),171%,-0.421,-0.589,0.677,-12.3% (inactive),-0.361 (inactive),-2.9e-05 (inactive),0.0043 (inactive),inactive,1.77% (inactive)
CCOc1ccc(C2=Nn3c(nnc3-c3cccnc3)SC2)cc1,732,1.2% (inactive),-49.1% (inactive),186%,-0.574,2.33,0.047,-9.66% (inactive),-0.414 (inactive),-0.000128 (inactive),0.00953 (inactive),inactive,8.58% (inactive)
CCOc1ccc(-n2c3nc4ccccc4nc3c3c(=O)n(Cc4ccco4)cnc32)cc1,381,-13% (inactive),-105% (inactive),171%,0.174,0.579,-1.27,-7.01% (inactive),-0.417 (inactive),-0.000107 (inactive),0.00519 (inactive),inactive,-0.886% (inactive)
COc1cccc(OC)c1-c1nn2c(-c3ccco3)nnc2s1,630,-5.2% (inactive),-86.6% (inactive),172%,0.253,0.886,-0.677,10.1% (inactive),-0.431 (inactive),-0.000166 (inactive),0.00439 (inactive),inactive,5.78% (inactive)
Cc1nnc2n(-c3ccccc3)c(=O)c3c4c(sc3n12)CC(C)CC4 (centres undefined),573,-1.3% (inactive),37.3% (inactive),92.6%,-0.0616,0.767,-0.493,16.1% (inactive),-0.396 (inactive),1.3e-06 (inactive),0.00538 (inactive),inactive,-24.5% (inactive)
CCc1nnc(NC(=O)CSc2nc(C)c3c(c2C#N)CCCC3)s1,613,-13.4% (inactive),-129% (inactive),189%,-0.0126,0.0813,-0.0712,-0.674% (inactive),-0.446 (inactive),4.7e-06 (inactive),0.00625 (inactive),inactive,9.29% (inactive)
CN(C)CCCN1C(=O)C(O)=C(C(=O)c2cc3ccccc3o2)C1c1ccccn1 (centres undefined),511,-3.3% (inactive),-212% (inactive),137%,2.7,-1.21,-1.13,12.3% (inactive),-0.525 (inactive),-4.7e-05 (inactive),0.00446 (inactive),inactive,-5.31% (inactive)
CCc1ccc(NC(=O)CSC2=C(C#N)C(c3ccco3)C3=C(CCCC3=O)N2)cc1 (centres undefined),461,-1.3% (inactive),-13.8% (inactive),117%,-0.838,1.11,0.462,5.57% (inactive),-0.501 (inactive),-8.3e-05 (inactive),0.00507 (inactive),inactive,-1.64% (inactive)
CC1(C)Cc2c(sc3nc4n(c(=O)c23)CCC4)CO1,700,-9.4% (inactive),43.7% (inactive),159%,-1.3,1.46,1.2,2.71% (inactive),-0.377 (inactive),-6e-05 (inactive),0.00549 (inactive),inactive,-8.7% (inactive)
CC(C)(C)OC(=O)NCCC(=O)Oc1ccc2ccc(=O)oc2c1,499,-1.3% (inactive),-209% (inactive),185%,0.0263,0.375,0.541,-11% (inactive),-0.362 (inactive),-2.1e-05 (inactive),0.00495 (inactive),inactive,16.5% (inactive)
